Laboratory results as given in the RNAGym collection of RNA variant scans (doi:10.1126/science.aae0568).
This sample holds only a part of the variants without activity.

B1: tRNA (parent)
chain: GUUCCGUUGGCGUAAUGGUAACGCGUCUCCCUCCUAAGGAGAAGACUGCGGGUUCGAGUCCCGUACGGAACG

Variants of: B1
Test: yeast fitness relative to wild type (ratio to wild type); higher = fitter; tRNA-Arg(CCU), competitive growth, 37 C, YPD
Summary of the method: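 Changes in genotype frequencies gave Darwinian fitness relative to wild type. Frequencies were read by 100-nucleotide paired-end sequencing of gene amplicons before and after pooled Saccharomyces cerevisiae strains, carrying tRNA-Arg(CCU) gene variants at the native locus, were competed in YPD at 37°C for 24 hours in six replicates. A genotype was kept only with ≥ 100 starting reads, and estimates < 0.5 were set to 0.5.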

Row | Variant | yeast fitness
1 | GUUCCGUUGGCGUAAUGGUAAUGCGUCUCCCUCCUAAGGAGAAGACUGCGGGUCCGAGUCCCGUACGGAACG | 0.724
2 | GUUCCGUUGGCGUAAUGGUAAUGCGUCUCCCUCCUAAGGAGAAGACUGCGGGUCCGAGUCCCGUAGGGAACG | ≤ 0.5
3 | GUUCCGUUGGCGUAAUGGUAAUGCGUCUCCCUCCUAAGGAGAAGACUGCGGGUCCGAGUCCCGUACAGAACG | ≤ 0.5
4 | GUUCCGUUGGCGUAAUGGUAAUGCGUCUCCCUCCUAAGGAGAAGACUGCGGGUUCGAGUCCCGAACGGAACG | 0.837
5 | GUUCCGUUGGCGUAAUGGUAAUGCGUCUCCCUCCUAAGGAGAAGACUGCGGGUUCGAGUCCCGCAUGGAACG | 0.7
6 | GUUCCGUUGGCGUAAUGGUAACACGUCUCCCUCCUAAGGAGAAGACUGCGGGUUCGAGUCCCGUACGGAACG | 0.741
7 | GUUCCGUUGGCGUAAUGGUAACACGUCUCCCUCCUCAGGAGAAGACUGCGGGUUCGAGUCCCGUACGGAACG | 0.586
8 | GUUCCGUUGGCGUAAUGGUAACACGUCUCCCUCCUCAGGAGAAGACCCCGGGUUCGAGUCCCGUACGGAACG | ≤ 0.5
9 | GUUCCGUUGGCGUAAUGGUAACACGUCUCCCUCCUGAGGAGAAGACUGCGGGUUCGCGUACCGUACGGAACG | ≤ 0.5
10 | GUUCCGUUGGCGUAAUGGUAACACGUCUCCCUCCUGAGGAGAAGACUGCGGGUUGGAGUCCCGUACGGUACG | 0.567
11 | GUUCCGUUGGCGUAAUGGUAACACGUCUCCCUCCUGAGGAGAAGACUGCGGGUUGGAGUCCCAUACGGUACG | ≤ 0.5
12 | GUUCCGUUGGCGUAAUGGUAACACGUCUCCCUCCUGAGGAGAAGACUGCGGGUUCGAGUCUCGUUCGGAACG | ≤ 0.5
13 | GUUCCGUUGGCGUAAUGGUAACACGUCUCCCUCCUUAGGAGAAGACUGCGGGUUCGAGUCCCGUACGGAACG | 0.536
14 | GUUCCGUUGGCGUAAUGGUAACACGUCUCCCUCCUUAGGCGAAGACUGCGGAUUCGAGUCGCGUACGGAACG | 0.639
15 | GUUCCGUUGGCGUAAUGGUAACACGUCUCCCUCCUUAGCAGAAGACUGCGGGUUCGAGUCCCGUACGGACCG | ≤ 0.5
16 | GUUCCGUUGGCGUAAUGGUAACACGUCUCCCUCCUUAGCAGAAGACUGCGGGUUCGAGUCCCGUAUGGAACG | ≤ 0.5
17 | GUUCCGUUGGCGUAAUGGUAACACGUCUCCCUCCUAUGGAGAAGACUGGGGGUUGGAGUCCCGUACGGAACG | 0.556
18 | GUUCCGUUGGCGUAAUGGUAACACGUCUCCCUCCUAAGGGGAAGAGUGCGGGUUCGAGUCCCGUACGGAACG | ≤ 0.5
19 | GUUCCGUUGGCGUAAUGGUAACACGUCUCCCUCCUAAGGUGAAGACUGCGGGUUCGAGUCCCGUACGGAGCG | 0.537

Row | Variant | yeast fitness
20 | GUUCCGUUGGCGUAAUGGUAACACGUCUCCCUCCUAAGGAGGAGACUGCGGGUUCGAGUCCCGUACGGAACG | 0.747
21 | GUUCCGUUGGCGUAAUGGUAACACGUCUCCCUCCUAAGGAGGAGUCUGCGGGUUCGAGUCCCCCGCGGAACG | ≤ 0.5
22 | GUUCCGUUGGCGUAAUGGUAACACGUCUCCCUCCUAAGGAGGAGACUGCGGGUUCGAGUCUCGUACGGAACG | ≤ 0.5
23 | GUUCCGUUGGCGUAAUGGUAACACGUCUCCCUCCUAAGGAGUAGACUGCGGGUUCGAGUCGCGAACGGAACG | ≤ 0.5
24 | GUUCCGUUGGCGUAAUGGUAACACGUCUCCCUCCUAAGGAGACAACUGCGGGUUCGAGUCCCGUGCGGAACG | 0.637
25 | GUUCCGUUGGCGUAAUGGUAACACGUCUCCCUCCUAAGGAGAUGACUGUGGGUUCGAGUCCUGUACGGAACG | ≤ 0.5
26 | GUUCCGUUGGCGUAAUGGUAACACGUCUCCCUCCUAAGGAGAAGACUGCGGGUUCGCGUCCGGUACGGAACG | 0.625
27 | GUUCCGUUGGCGUAAUGGUAACACGUCUCCCUCCUAAGGAGAAGACUGCGGGUUCGGGUCCCGUACGGAACG | 0.715
28 | GUUCCGUUGGCGUAAUGGUAACACGUCUCCCUCCUAAGGAGAAGACUGCGGGUUCGAGUCCCGUACGGAGCG | 0.689
29 | GUUCCGUUGGCGUAAUGGUAACACGUCUCCCUCCUAAGGAGAAGACUGCGGGUUCGAGUCCCGUACGGAUCG | 0.854
30 | GUUCCGUUGGCGUAAUGGUAACAGGUCUCCCUCCUACGGAGAAGACUGCGGGUUCGAGUCCCGUACGGAACG | 0.506
31 | GUUCCGUUGGCGUAAUGGUAACAUGUCUCCCUCCUAAGGAGAAGACUGCGGGUUCGAGUCCCGUACGGAACG | 0.94
32 | GUUCCGUUGGCGUAAUGGUAACAUGUCUCCCUCCUACGGACAAGACUGCGGGUCCGAGUCCCGCACGGAACG | ≤ 0.5
33 | GUUCCGUUGGCGUAAUGGUAACAUGUCUCCCUCCUAAGGAGAAGACUGCGGGUUCGAGUCUCGUACGGAACG | 0.64
34 | GUUCCGUUGGCGUAAUGGUAACACGUGUCCCUCAUAAGGAGAAGCCUGCGGGUUCGAGUCCCGGACGGAACG | ≤ 0.5
35 | GUUCCGUUGGCGUAAUGGUAACACGUUUCCCUCCUAAGGAGAAGACUGCGGGUUCGAGUCCCGUACGGAACG | 0.706
36 | GUUCCGUUGGCGUAAUGGUAACACGUUUCCCUCCUAUGGAGAAGACUGCGGGUUCGAGUCCCGUACGGAACG | 0.58
37 | GUUCCGUUGGCGUAAUGGUAACACGUUUCCCUCCUAUGGAGAAGACUGCGGGUUCGAGUUACGUACGGAACG | ≤ 0.5
38 | GUUCCGUUGGCGUAAUGGUAACACGUUUCCCUCUUAAGGAGAAGCCUGCGGGUUCGAGUCCCGUACGGAUCG | 0.57
